Twelve molecules from ChEMBL document CHEMBL3124927, “New C(4)- and C(1)-derivatives of furo[3,4-c]pyridine-3-ones and related compounds: evidence for site-specific inhibition of the constitutive proteasome and its immunoisoform” (Bioorg Med Chem Lett, 2014) can be followed below.

The inhibition is the percentage by which the read-out fell short of the control. In general, IC50 refers to the midpoint of a concentration-inhibition curve.

Structures are written as SMILES. Calls of active or inactive are those of the source. No cut-off for these calls is given here.

The species entered for series [1] is Oryctolagus cuniculus. As to the kind of experiment: Inhibition of 20s constitutive proteasome beta 2 subunit trypsin-like activity in rabbit erythrocytes using Boc-LRR-AMC as substrate at 50 uM incubated for 15 mins prior to substrate addition measured after 45 mins by fluorescence assay relative to control. The class given is cell-based. In outline: (§1)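 Purified rabbit erythrocyte constitutive 20S fraction, 0.27 nM enzyme, pre-incubated 15 min with or without inhibitor, then Boc-LRR-AMC added. Buffer at pH 7.5. Fluorescence read-out. IC50 is from a plot of percent inhibition against inhibitor concentration, Hill-equation fit.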

The nature of series [2]: Inhibition of 20s constitutive proteasome beta 5 subunit chymotrypsin-like activity in rabbit erythrocytes using Suc-LLVY-AMC as substrate incubated for 15 mins prior to substrate addition measured after 45 mins by fluorescence assay. The series is classed as cell-based, Oryctolagus cuniculus. The essentials:
(§2)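 Purified rabbit erythrocyte constitutive 20S fraction, 0.27 nM enzyme, pre-incubated 15 min with or without inhibitor before substrate addition. Buffer pH 7.5: 20 mM Tris, 1 mM DTT, 10% glycerol, 0.02% (w/v) SDS. Fluorescence read-out. IC50 is from a percent inhibition versus concentration plot, fitted with a Hill-type equation.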

The nature of series [3]: Inhibition of 20s constitutive proteasome beta 1 subunit caspase-like activity in rabbit erythrocytes using Z-LLE-betaNA as substrate incubated for 15 mins prior to substrate addition measured after 45 mins by fluorescence assay. The series is classed as cell-based, Oryctolagus cuniculus. In outline: as §2
The nature of series [4]: Inhibition of 20s constitutive proteasome beta 2 subunit trypsin-like activity in rabbit erythrocytes using Boc-LRR-AMC as substrate incubated for 15 mins prior to substrate addition measured after 45 mins by fluorescence assay. The series is classed as cell-based, Oryctolagus cuniculus. In outline: as §1
Series [5] concerns the target Cathepsin B (Homo sapiens) (UniProt P07858). Nature of the series: Inhibition of human cathepsin B using Z-RR-AMC as substrate by fluorescence assay. The essentials:
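Human cathepsin B fraction, Z-RR-AMC substrate, at 37 °C in 352 mM KH2PO4, 48 mM Na2HPO4, 1 mM EDTA, 1 mM DTT, pH 6. Fluorescence read-out. IC50 is from percent inhibition versus inhibitor concentration.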

Series [6] has as its target T1, Calpain-1 catalytic subunit (Homo sapiens) (UniProt P07384).
T1 sequence (whole entry): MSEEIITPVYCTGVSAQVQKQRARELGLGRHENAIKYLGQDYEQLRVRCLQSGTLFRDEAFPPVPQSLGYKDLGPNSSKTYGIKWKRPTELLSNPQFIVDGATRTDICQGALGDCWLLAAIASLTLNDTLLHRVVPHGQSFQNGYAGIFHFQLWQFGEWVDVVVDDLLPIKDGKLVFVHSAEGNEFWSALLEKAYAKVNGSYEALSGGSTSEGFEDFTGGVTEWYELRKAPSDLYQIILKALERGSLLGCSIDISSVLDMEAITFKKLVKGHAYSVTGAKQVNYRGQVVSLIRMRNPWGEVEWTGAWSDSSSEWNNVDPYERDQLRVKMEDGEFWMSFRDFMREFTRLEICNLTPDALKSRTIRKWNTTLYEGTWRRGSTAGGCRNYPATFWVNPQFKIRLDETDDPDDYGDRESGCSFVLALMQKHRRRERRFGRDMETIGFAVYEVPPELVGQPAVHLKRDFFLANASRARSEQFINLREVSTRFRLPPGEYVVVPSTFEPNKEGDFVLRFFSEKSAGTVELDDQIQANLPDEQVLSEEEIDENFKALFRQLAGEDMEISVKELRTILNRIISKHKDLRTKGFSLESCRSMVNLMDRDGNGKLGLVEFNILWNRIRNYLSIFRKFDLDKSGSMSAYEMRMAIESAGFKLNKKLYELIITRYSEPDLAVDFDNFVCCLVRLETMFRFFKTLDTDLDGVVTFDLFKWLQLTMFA
Nature of the series: Inhibition of human calpain-1 using Suc-LLVY-AMC as substrate by fluorescence assay. In outline:
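Human calpain I fraction, Suc-LLVY-AMC substrate, at 25 °C in 50 mM Tris, 10 mM DTT with CaCl2, pH 7.2. Fluorescence read-out. IC50 is from percent inhibition versus inhibitor concentration.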

The species named for series [7] is Oryctolagus cuniculus. As to the kind of experiment: Inhibition of 20s constitutive proteasome beta 1 subunit caspase-like activity in rabbit erythrocytes using Z-LLE-betaNA as substrate at 25 uM incubated for 15 mins prior to substrate addition measured after 45 mins by fluorescence assay relative to control. The series is classed as cell-based. In outline: as §2

Series [8] has as its target T2, Proteasome component C5 (Homo sapiens) (UniProt P20618).
T2 sequence (whole entry): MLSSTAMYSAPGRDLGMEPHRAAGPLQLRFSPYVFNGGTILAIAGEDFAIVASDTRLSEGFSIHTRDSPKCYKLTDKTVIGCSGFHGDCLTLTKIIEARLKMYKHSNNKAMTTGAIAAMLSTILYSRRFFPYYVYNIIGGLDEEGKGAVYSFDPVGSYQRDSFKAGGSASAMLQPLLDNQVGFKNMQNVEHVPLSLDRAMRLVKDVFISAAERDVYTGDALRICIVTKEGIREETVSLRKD
As to the kind of experiment: Inhibition of 20s immunoproteasome beta 1 subunit caspase-like activity in human blood monocytes using Z-LLE-betaNA as substrate at 100 uM preincubated for 2 mins followed by substrate addition by fluorescence assay. The series is classed as cell-based. In outline:
(§3)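 Purified immunoproteasome 20S fraction, run like the constitutive assay but with a 2-min pre-incubation with inhibitor before adding the respective substrate. Fluorescence read-out. IC50 is from percent inhibition versus concentration, fitted with a Hill-number equation.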

For series [9], the target named is T3, Proteasome Macropain subunit MB1 (Homo sapiens) (UniProt P28074).
T3 sequence (whole entry): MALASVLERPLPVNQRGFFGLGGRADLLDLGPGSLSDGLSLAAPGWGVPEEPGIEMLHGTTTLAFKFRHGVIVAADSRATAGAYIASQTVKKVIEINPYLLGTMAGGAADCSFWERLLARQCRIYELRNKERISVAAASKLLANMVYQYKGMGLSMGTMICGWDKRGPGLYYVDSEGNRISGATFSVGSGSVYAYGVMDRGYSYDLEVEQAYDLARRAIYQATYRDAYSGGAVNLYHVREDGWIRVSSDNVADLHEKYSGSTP
As to the kind of experiment: Inhibition of 20s immunoproteasome beta 5 subunit chymotrypsin-like activity in human blood monocytes using Suc-LLVY-AMC as substrate at 100 uM preincubated for 2 mins followed by substrate addition by fluorescence assay. The series is classed as cell-based. In outline: as §3

The species named for series [10] is Oryctolagus cuniculus. Nature of the series: Inhibition of 20s constitutive proteasome beta 1 subunit caspase-like activity in rabbit erythrocytes using Z-LLE-betaNA as substrate at 100 uM incubated for 15 mins prior to substrate addition measured after 45 mins by fluorescence assay relative to control. The series is classed as cell-based. In outline:
as §2

The species entered for series [11] is Oryctolagus cuniculus. Nature of the series: Inhibition of 20s constitutive proteasome beta 5 subunit chymotrypsin-like activity in rabbit erythrocytes using Suc-LLVY-AMC as substrate at 100 uM incubated for 15 mins prior to substrate addition measured after 45 mins by fluorescence assay relative to control. The series is classed as cell-based. The essentials:
as §2

Series [12] is filed under the species Oryctolagus cuniculus. Nature of the series: Inhibition of 20s constitutive proteasome beta 5 subunit chymotrypsin-like activity in rabbit erythrocytes using Suc-LLVY-AMC as substrate at 50 uM incubated for 15 mins prior to substrate addition measured after 45 mins by fluorescence assay relative to control. The class given is cell-based. In outline:
as §2

Series [13] is filed under the species Oryctolagus cuniculus. Nature of the series: Inhibition of 20s constitutive proteasome beta 1 subunit caspase-like activity in rabbit erythrocytes using Z-LLE-betaNA as substrate at 50 uM incubated for 15 mins prior to substrate addition measured after 45 mins by fluorescence assay relative to control. The series is classed as cell-based. The essentials:
as §2

Series [14] relates to HeLa. As to the kind of experiment: Cytotoxicity against human HeLa cells assessed as decrease cell attachment after 18 to 72 hrs by XTT assay. The class given is cell-based. The essentials:
(§4)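 HeLa cells seeded and handled as for the in-cell proteasome assay, then exposed to inhibitor for 18 or 72 h. Viability read as XTT reduction to formazan by mitochondrial dehydrogenases: 3 h with 1 mg/mL XTT, absorbance at 485 nm.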

Series [15] concerns mitochondrial dehydrogenase activity (cytotoxicity readout). Nature of the series: Cytotoxicity against human HeLa cells assessed as inhibition of mitochondrial dehydrogenase activity at 50 uM after 18 to 72 hrs by XTT assay relative to control. The class given is cell-based. As to conditions: read-out: INH. In outline:
as §4
A general note: Tetrazolium dyes change colour on reduction, which living cells bring about.

In series [16] the target is Proteasome Macropain subunit (Homo sapiens) (UniProt P49721). Nature of the series: Inhibition of 20s immunoproteasome beta 2 subunit trypsin-like activity in human blood monocytes using Boc-LRR-AMC as substrate at 100 to 2000 nM preincubated for 2 mins followed by substrate addition by fluorescence assay. The series is classed as cell-based. The essentials: as §3
Sequence of Proteasome Macropain subunit (Homo sapiens) (P49721 whole entry): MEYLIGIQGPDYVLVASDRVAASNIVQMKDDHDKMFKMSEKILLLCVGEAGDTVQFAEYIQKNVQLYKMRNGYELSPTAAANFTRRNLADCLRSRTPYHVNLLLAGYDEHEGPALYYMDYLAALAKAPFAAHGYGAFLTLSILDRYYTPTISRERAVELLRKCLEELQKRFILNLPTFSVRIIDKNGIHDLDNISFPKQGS

Series [17] deals with T3, Proteasome Macropain subunit MB1 (Homo sapiens). As to the kind of experiment: Inhibition of 20s immunoproteasome beta 5 subunit chymotrypsin-like activity in human blood monocytes using Suc-LLVY-AMC as substrate at 100 to 2000 nM preincubated for 2 mins followed by substrate addition by fluorescence assay. The class given is cell-based. In outline: as §3
The species entered for series [18] is Oryctolagus cuniculus. Nature of the series: Inhibition of 20s constitutive proteasome beta 2 subunit trypsin-like activity in rabbit erythrocytes using Boc-LRR-AMC as substrate at 100 uM incubated for 15 mins prior to substrate addition measured after 45 mins by fluorescence assay relative to control. The class given is cell-based. In outline:
as §1

Molecule `Cc1sc2ncn(CCCn3ccnc3)c(=O)c2c1C` showed an inhibition in series [1] of 42%. Moreover, the IC50 entry in series [2] and in series [3] was “Not Active” throughout.
Take `CC1(C)OC(=O)c2c1ccnc2Nc1ccc(S(N)(=O)=O)cc1`: the IC50 result in series [4] and in series [2] was “Not Active” in each case. Also, the inhibition result in series [5], in series [6] and in series [7] was “inactive” each time.
Take `O=c1c2cc(-c3ccccc3)sc2ncn1CCc1ccc(Cl)cc1`: the IC50 in series [4] (read-out: IC50) was 9.9 µM. Besides, the inhibition entry in [8] and in series [9] was “inactive” in each case.
Take `CC1(C)OC(=O)c2c1ccnc2N1CCCCC1`: the IC50 result in series [4] and in [2] was “Not Active” each time. Also, the inhibition entry in [5] and in [6] was “inactive” in each case. For the same molecule, the inhibition in series [10] was 41.6%.
For the molecule `O=c1c2c(-c3ccc(Cl)cc3)csc2ncn1CCc1ccc(F)cc1`, the inhibition in series [1] stood at 56%. In addition, the IC50 entry in [2] and in series [3] was “Not Active” throughout.
For `CC1(C)OC(=O)c2c1ccnc2Nc1ccc(Cl)cc1`, in series [4], the half-maximal inhibitory concentration (IC50) result was “Not Active”. Further, the inhibition in series [11] was found to be 24.5%; in series [10], 41.5%. Further, the inhibition result in series [5] and in [6] was “inactive” throughout.
Turning to `CCC1(C)OC(=O)c2c1ccnc2N` (stereo not drawn), the IC50 result was “Not Active” in series [4] and 7 µM in series [3] (read-out: IC50). In series [11], this molecule returned an inhibition of 21.5%. The inhibition result in series [5] and in [6] was “inactive” each time.
With `CCN(CC)CC(O)Cn1cnc2sc(-c3ccccc3)cc2c1=O` (stereo not drawn), the IC50 in series [4] (read-out: IC50) worked out at 19.4 µM. For the same molecule, the inhibition is 36% in series [12] and 25% in series [13].
Consider `CC1(C)OC(=O)c2c1ccnc2NCc1ccccc1`, for which the inhibition entry in [5], in [6], in series [16] and in series [17] was “inactive” each time. In addition, in [14], the Activity entry was “Toxic”. Besides, the cytotoxicity at 50 µM in series [15] was found to be 35%.
For `CC1(C)OC(=O)c2c1ccnc2S`, the IC50 result in series [4] was “Not Active”; in [2] (read-out: IC50), 79 µM. For the same molecule, the inhibition result in series [5] and in series [6] was “inactive” each time. The molecule also registered an inhibition in series [10] of 48%.
On to `CC1(C)OC(=O)c2c1ccnc2NNC(N)=S`, for which the inhibition in [18] stood at 29%; in series [11], 26%; in series [10] it was 41%. Moreover, the inhibition result in series [5] and in series [6] was “inactive” throughout.
Regarding `O=C1OC2(CCCCC2)c2ccnc(S)c21`, the IC50 result in [4] is reported as “Not Active”. In addition, the inhibition in series [11] turned out to be 52%; in series [10], 20%. Moreover, the inhibition entry in series [5] and in series [6] was “inactive” throughout.
